Results published in ChEMBL document CHEMBL3734651, “Synthesis of dihydropyrimidine α,γ-diketobutanoic acid derivatives targeting HIV integrase” (Eur J Med Chem, 2015).

Columns and labels:
[1] = molecular target: T1, Human immunodeficiency virus type 1 integrase (Human immunodeficiency virus 1, UniProt Q7ZJM1); assay: Inhibition of recombinant HIV-1 integrase 3'-processing activity expressed in Escherichia coli BL21(DE3) cells using 32P-labeled DNA substrate after 1 hr by densitometric analysis
T1 sequence (Q7ZJM1 whole entry): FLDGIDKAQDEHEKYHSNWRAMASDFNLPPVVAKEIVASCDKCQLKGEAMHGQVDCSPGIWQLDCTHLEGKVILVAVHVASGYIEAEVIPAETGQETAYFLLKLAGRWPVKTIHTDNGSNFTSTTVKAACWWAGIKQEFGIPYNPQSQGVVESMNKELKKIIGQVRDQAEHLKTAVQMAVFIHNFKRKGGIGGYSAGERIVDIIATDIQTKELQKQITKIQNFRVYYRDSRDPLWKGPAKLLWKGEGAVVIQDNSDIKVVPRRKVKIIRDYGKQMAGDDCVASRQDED
How it was run: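 Reaction run 1 h at 37 °C, then stopped with an equal volume of formamide loading buffer containing 1% SDS, 0.25% bromophenol blue and xylene cyanol. Products resolved on 16% denaturing polyacrylamide sequencing gels; dried gels imaged. Value reported as the concentration giving 50% inhibition.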

[2] = molecular target: T1, Human immunodeficiency virus type 1 integrase; assay: Inhibition of recombinant HIV-1 integrase stand transfer activity expressed in Escherichia coli BL21(DE3) cells using 32P-labeled DNA substrate after 1 hr by densitometric analysis
Vero = assay: (§1) Cytotoxicity against African green monkey Vero cells assessed as reduction in cell growth incubated for 5 days by CellTiter 96 AQueous One Solution cell proliferation assay; type: cell-based; details: chlorocebus sabaeus, vero, 120 h
[3] = tested on: Human immunodeficiency virus 1; assay: Antiviral activity against HIV1 infected in human peripheral blood mononuclear cells assessed as inhibition of reverse transcriptase activity incubated for 6 days; type: functional, organism-based; details: Human immunodeficiency virus 1, 144 h
CCRF-CEM = assay: (§2) Cytotoxicity against human CEM cells assessed as reduction in cell growth incubated for 5 days by CellTiter 96 AQueous One Solution cell proliferation assay; type: cell-based; details: ccrf-cem, 120 h
PBMC = assay: (§3) Cytotoxicity against human PBMC assessed as reduction in cell growth incubated for 5 days by CellTiter 96 AQueous One Solution cell proliferation assay; type: cell-based; details: pbmc, 120 h
[4] = as §1; type: cell-based; details: chlorocebus sabaeus, Vero cells
[5] = as §2; type: cell-based, CCRF-CEM; details: CEM (CCRF-CEM) cells
[6] = as §3; type: cell-based; details: PBMC (peripheral blood mononuclear cells)

SMILES	IC50 [1]	IC50 [2]	other results
CCOC(=O)c1c(-c2ccccc2)nc(=O)n(Cc2ccc(C(=O)/C=C(\O)C(=O)O)cc2)c1CC	19.1 µM	640 nM	
CCOC(=O)c1c(CC)nc(SCc2ccc(C(=O)/C=C(\O)C(=O)OC(C)C)cc2)nc1-c1ccc(F)cc1			CC50 (Vero): 39.5 µM; EC50 [3]: 25.6 µM; CC50 (CCRF-CEM): 5.2 µM; CC50 (PBMC): 43.2 µM
CCOC(=O)c1c(-c2cc(C)cc(C)c2)nc(=O)n(Cc2ccc(C(=O)/C=C(\O)C(=O)O)cc2)c1-c1ccccc1	16.3 µM	1300 nM	
CCOC(=O)c1c(-c2ccc(OC)cc2)nc(=O)n(Cc2ccc(C(=O)/C=C(\O)C(=O)O)cc2)c1C(C)C	19.2 µM	3300 nM	
CCOC(=O)c1c(-c2ccccc2)nc(=O)n(Cc2ccc(C(=O)/C=C(\O)C(=O)O)cc2)c1C	> 111 µM	2400 nM	
CCOC(=O)c1c(-c2ccccc2)nc(=O)n(Cc2ccc(C(=O)/C=C(\O)C(=O)OC(C)C)cc2)c1CC			CC50 (Vero): > 100 µM; EC50 [3]: > 100 µM; CC50 (CCRF-CEM): 21.4 µM; CC50 (PBMC): > 100 µM
CCOC(=O)c1c(-c2ccc(OC)cc2)nc(=O)n(Cc2ccc(C(=O)/C=C(\O)C(=O)O)cc2)c1CC	72 µM	5600 nM	
CCOC(=O)c1c(CC)nc(SCc2ccc(C(=O)/C=C(\O)C(=O)O)cc2)nc1-c1ccc(OC)cc1	30.7 µM	2270 nM	
CCOC(=O)c1c(-c2ccccc2)nc(SCc2ccc(C(=O)/C=C(\O)C(=O)O)cc2)nc1-c1ccc(OC)cc1	23 µM	1200 nM	
CCOC(=O)c1c(-c2ccc(OC)cc2)nc(=O)n(Cc2ccc(C(=O)/C=C(\O)C(=O)O)cc2)c1-c1ccccc1	17.2 µM	1900 nM	
CCOC(=O)c1c(-c2ccc(F)cc2)nc(=O)n(Cc2ccc(C(=O)/C=C(\O)C(=O)O)cc2)c1-c1ccccc1	16.6 µM	2400 nM	
CCOC(=O)c1c(-c2ccc(F)cc2)nc(=O)n(Cc2ccc(C(=O)/C=C(\O)C(=O)O)cc2)c1CC	35 µM	1100 nM	
CCOC(=O)c1c(-c2ccc(OC)cc2)nc(=O)n(Cc2ccc(C(=O)/C=C(\O)C(=O)OC(C)C)cc2)c1-c1ccccc1			CC50 at 120 h [4]: > 100 µM; EC50 [3]: 80.6 µM; CC50 at 120 h [5]: 25.3 µM; CC50 at 120 h [6]: > 100 µM
CCOC(=O)c1c(CC)nc(SCc2ccc(C(=O)/C=C(\O)C(=O)O)cc2)nc1-c1ccccc1	21.1 µM	2230 nM	
CCOC(=O)c1c(-c2ccccc2)nc(=O)n(Cc2ccc(Cc3cccc(C(=O)/C=C(\O)C(=O)OC(C)C)c3)cc2)c1CC			CC50 at 120 h [4]: > 100 µM; EC50 [3]: 36.8 µM; CC50 at 120 h [5]: 8.9 µM; CC50 at 120 h [6]: 47.6 µM
Cc1cn([C@H]2C[C@H](N=[N+]=[N-])[C@@H](CO)O2)c(=O)[nH]c1=O [ZIDOVUDINE]			CC50 (Vero): 39.5 µM; CC50 (CCRF-CEM): 56.1 µM; CC50 at 120 h [6]: > 100 µM
CCOC(=O)c1c(CC)nc(SCc2ccc(C(=O)/C=C(\O)C(=O)O)cc2)nc1-c1ccc(F)cc1	29.3 µM	920 nM	
CCOC(=O)c1c(-c2ccccc2)nc(SCc2ccc(C(=O)/C=C(\O)C(=O)O)cc2)nc1-c1ccc(F)cc1	22 µM	2800 nM	
CCOC(=O)c1c(Cc2ccccc2)nc(=O)n(Cc2ccc(C(=O)/C=C(\O)C(=O)O)cc2)c1C	16.9 µM	190 nM	
CCOC(=O)c1c(-c2ccc(F)cc2)nc(=O)n(Cc2ccc(C(=O)/C=C(\O)C(=O)O)cc2)c1C(C)C	40 µM	3600 nM	
CCOC(=O)c1c(-c2ccc(F)cc2)nc(=O)n(Cc2ccc(C(=O)/C=C(\O)C(=O)O)cc2)c1C	17.4 µM	1300 nM	
CCOC(=O)c1c(Cc2ccccc2)nc(=O)n(Cc2ccc(C(=O)/C=C(\O)C(=O)OC(C)C)cc2)c1C			CC50 (Vero): 32.9 µM; EC50 [3]: 17.2 µM; CC50 (CCRF-CEM): 7.3 µM; CC50 (PBMC): 77 µM
CCOC(=O)c1c(-c2ccccc2)nc(SCc2ccc(C(=O)/C=C(\O)C(=O)O)cc2)nc1-c1ccccc1	30 µM	6100 nM	
CCOC(=O)c1c(-c2ccccc2)nc(=O)n(Cc2ccc(C(=O)/C=C(\O)C(=O)O)cc2)c1C(C)C	37.5 µM	2300 nM	
CCOC(=O)c1c(-c2ccccc2)nc(=O)n(Cc2ccc(C(=O)/C=C(\O)C(=O)O)cc2)c1-c1ccccc1	18.4 µM	2000 nM	
